Our source for the IC50 values is ChEMBL document CHEMBL4411279, “Synthesis of new chalcone-based homoserine lactones and their antiproliferative activity evaluation” (Eur J Med Chem, 2019).

Assay type in all cases: functional, cell-based
The test system of one test is MCF7. In words: Antiproliferative activity against human MCF7 cells after 72 hrs by MTT assay. Conditions: MCF7, 72 h. A digest of the protocol: (§1)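 Cells seeded 3,000/well, after 24 h medium replaced with compound at 64, 32, 16, 8, 4, 2, 1, 0.5 µM; 72 h exposure, MTT read-out at 570 nm; IC50 given as mean ± SD.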
Another test has as its system MGC-803. In words: Antiproliferative activity against human MGC803 cells after 72 hrs by MTT assay. Conditions: MGC-803, 72 h. The gist of the method:
as §1

The test system of a further test is PC-3. In words: Antiproliferative activity against human PC3 cells after 72 hrs by MTT assay. Conditions: PC-3, 72 h. A digest of the protocol: as §1
In general terms: Tetrazolium dyes change colour on reduction, which living cells bring about.

The next test has as its system DU-145. In words: Antiproliferative activity against human DU145 cells after 72 hrs by MTT assay. The following applies: DU-145, 72 h. A digest of the protocol:
as §1

Take `O=C(COc1ccc(C(=O)/C=C/c2cccc(F)c2)cc1)N[C@H]1CCOC1=O`: the concentration for half-maximal inhibition (IC50) was more than 64 µM with MCF7, more than 64 µM in the test with MGC-803, 23.2 µM with PC-3 and 17.2 µM in the test on DU-145.

Turning to `O=C(COc1ccc(C(=O)/C=C/c2cccc(Cl)c2)cc1)N[C@H]1CCOC1=O`, the half-maximal inhibitory concentration (IC50) came to 20.9 µM with MCF7, 29.1 µM in the test with MGC-803, 4.99 µM with PC-3 and 3.7 µM with DU-145.

Consider `O=C(COc1ccc(C(=O)/C=C/c2ccc(F)cc2)cc1)N[C@H]1CCOC1=O`, for which the IC50 in the test with MCF7 is more than 64 µM; in the test with MGC-803, more than 64 µM; with PC-3, 15.6 µM; with DU-145, 18.8 µM.

For the compound `CC(C)(C)c1ccc(/C=C/C(=O)c2ccc(OCC(=O)N[C@H]3CCOC3=O)cc2)cc1`, the IC50 with MCF7 turned out to be 16.4 µM; in the test on MGC-803, 17.2 µM; in the test on PC-3, 10.6 µM; in the test with DU-145, 6.57 µM.

Turning to `COc1ccccc1/C=C/C(=O)c1ccc(OCC(=O)N[C@H]2CCOC2=O)cc1`, the IC50 in the test on MCF7 was more than 64 µM; in the test with MGC-803, 39.4 µM; with PC-3, 7.24 µM; in the test with DU-145 it was 10.1 µM.

With `O=C(COc1ccc(C(=O)/C=C/c2ccccc2Br)cc1)N[C@H]1CCOC1=O`, the IC50 was 15.2 µM in the test on MCF7, 12.2 µM with MGC-803, 3.26 µM in the test on PC-3 and 3.54 µM in the test with DU-145.

Regarding `C=CCc1ccc(OCCSC(=S)N[C@H]2CCOC2=O)c(OC)c1`, the IC50 is more than 64 µM with MCF7, 27.9 µM in the test on MGC-803, more than 64 µM in the test on PC-3 and more than 64 µM in the test on DU-145.

As for `O=C(CNc1ccccc1F)N[C@H]1CCOC1=O`, the IC50 in the test on MCF7, with MGC-803, in the test on PC-3 and with DU-145 was more than 64 µM each time.

In the case of `O=C1OCC[C@@H]1NC(=S)SCCOc1ccccc1`, the IC50 with MCF7 was more than 64 µM; with MGC-803 it was 53.8 µM; in the test with PC-3, more than 64 µM; in the test with DU-145, 63.8 µM.

As to `O=C(CNc1ccccc1)N[C@H]1CCOC1=O`, the IC50 with MCF7, in the test with MGC-803, in the test with PC-3 and in the test with DU-145 was more than 64 µM each time.

On to `O=C(CNc1ccc(Cl)cc1Cl)N[C@H]1CCOC1=O`, for which the IC50 in the test with MCF7, with MGC-803, in the test on PC-3 and in the test on DU-145 was more than 64 µM each time.

For `CC(C)c1ccc(NCC(=O)N[C@H]2CCOC2=O)cc1`, the IC50 with MCF7, in the test on MGC-803, in the test with PC-3 and with DU-145 was more than 64 µM throughout.

Take `O=C(COc1ccc(C(=O)/C=C/c2cccc([N+](=O)[O-])c2)cc1)N[C@H]1CCOC1=O`: the half-inhibitory concentration (IC50) in the test on MCF7 is more than 64 µM; in the test with MGC-803, more than 64 µM; in the test with PC-3 it was 56.2 µM; with DU-145, 41.8 µM.

In the case of `O=C1OCC[C@@H]1NC(=S)SCCOc1ccccc1[N+](=O)[O-]`, the 50% inhibitory concentration (IC50) in the test on MCF7 is more than 64 µM; in the test with MGC-803, 47 µM; in the test with PC-3, 24 µM; in the test with DU-145, 33.4 µM.

Consider `O=C(CNc1cccc(Cl)c1)N[C@H]1CCOC1=O`, for which the 50% inhibitory concentration (IC50) with MCF7, in the test on MGC-803, in the test on PC-3 and in the test with DU-145 was more than 64 µM in each case.

Broadly, the IC50 is the concentration that gives 50% inhibition. Low values mean greater potency in that assay, high ones weaker potency in that assay.
